Consider five compounds from ChEMBL document CHEMBL2331458, “Examination of the mode of action of the almiramide family of natural products against the kinetoplastid parasite Trypanosoma brucei” (J Nat Prod, 2013).

The nature of series [1]: Drug uptake in neomycin-untreated zebrafish embryo neuromast at 250 uM after 3 hrs by confocal microscopic analysis. The format is ADME, tissue-based, Danio rerio. The conditions noted are these: in vivo. The method, boiled down:
(§1)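 Zebrafish embryos were pretreated 1 h with neomycin 500 µM or with medium only. Both groups were then exposed to fluorescent probe (250 µM), fluorophore control (250 µM) or no compound for 3 h, and localization was imaged by confocal microscopy.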

Series [2] in a line: Drug uptake in 120 hrs post fertilized zebrafish embryo intestinal tract at 1 to 270 uM after 3 hrs by confocal microscopic analysis. It is filed as ADME, Danio rerio. The conditions noted are these: in vivo. The method, boiled down:
(§2)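 Zebrafish embryos at 48 and 120 h post fertilization were incubated with fluorescent probe or fluorophore control in methylene blue-free egg water at 270, 90, 30 and 0 µM, three embryos per treatment. Localization was imaged by confocal microscopy after 3 h.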

The species entered for series [3] is Danio rerio. Nature of the series: Drug uptake in 48 hrs post fertilized zebrafish embryo lateral line at 1 to 270 uM after 3 hrs by confocal microscopic analysis. The conditions noted are these: in vivo. It is filed as ADME, organism-based. The essentials:
as §2

Series [4] concerns Trypanosoma brucei brucei. Nature of the series: Antiparasitic activity against Trypanosoma brucei brucei 427-221 assessed as growth inhibition up to 50 uM after 48 hrs by cellTiter-Glo assay. It is filed as functional, organism-based. The essentials: (§3)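 T. b. brucei 427-221 was grown at 37 °C and 5% CO2 in HMI-9 with 10% FBS, 10% Serum Plus and penicillin/streptomycin, then seeded at 2×10^4/mL. Compounds were serially diluted in DMSO (1% final) and exposed for 48 h. Viability was read by CellTiter-Glo ATP luminescence. Percent inhibition was normalized to thimerosal (2 µM final) and DMSO controls, and IC50 was derived by curve fitting.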

Series [5] is described as follows: Toxicity in 48 hrs post fertilized zebrafish embryo assessed as survival after 24 hrs by inverted microscopic analysis. The conditions noted are these: in vivo, read-out: MTD. The format is organism-based, Danio rerio.
Series [6] can be described thus: Selectivity index, ratio of LD50 for african green monkey Vero cells to IC50 for Trypanosoma brucei brucei 427-221. The format is toxicity, cell-based. The conditions noted are these: read-out: Ratio LD50/IC50.
Series [7] is described as follows: Cytotoxicity against african green monkey Vero cells. The conditions noted are these: chlorocebus sabaeus, read-out: LD50 (the source's name). It is filed as cell-based.
The subject of series [8] is Trypanosoma brucei brucei. Description: Antiparasitic activity against Trypanosoma brucei brucei 427-221 assessed as growth inhibition after 48 hrs by cellTiter-Glo assay. It is filed as functional, organism-based. The conditions noted are these: 427-221, 48 h. The method, boiled down:
as §3

A short description of series [9]: Drug uptake in neomycin-treated zebrafish embryo neuromast at 250 uM after 3 hrs by confocal microscopic analysis. The format is ADME, tissue-based, Danio rerio. The conditions noted are these: in vivo. The method, boiled down:
as §1

Series [10] is filed under the species Danio rerio. Description: Drug uptake in 120 hrs post fertilized zebrafish embryo lateral line at 250 to 500 uM after 3 hrs by confocal microscopic analysis. The format is ADME, organism-based. The conditions noted are these: in vivo.
For series [11], the system named is Trypanosoma brucei brucei. Nature of the series: Binding affinity to Trypanosoma brucei brucei 427-221 PEX11 at 50 uM by […] staining method. The essentials:
(§4)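 Procyclic trypanosomes spread on glass, dried, fixed in 70% EtOH, then permeabilized in PBS/0.2% Triton for 20 min and blocked in PBS/0.5% gelatin. Anti-aldolase (1:500, 1 h) marked glycosomes. Cells were then stained 1 h with probe (5 or 50 µM) plus Alexa 594 anti-rabbit and 100 ng/mL DAPI. Imaged by epifluorescence at 100× oil.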

Series [12] relates to Trypanosoma brucei brucei. Nature of the series: Binding affinity to Trypanosoma brucei brucei 427-221 GIM5 at 50 uM by […] staining method. The method, boiled down:
as §4

For series [13], the system named is Trypanosoma brucei brucei. Nature of the series: Binding affinity to Trypanosoma brucei brucei 427-221 kinetoplast DNA at 5 uM after 1 hr by DAPI staining method. The method, boiled down:
as §4

The nature of series [14]: Drug uptake in Trypanosoma brucei brucei 427-221 cytosol at 5 uM after 1 hr by DAPI staining method. The format is ADME. The essentials: as §4
The test system of series [15] is Trypanosoma brucei brucei. Nature of the series: Antiparasitic activity against Trypanosoma brucei brucei 427-221 assessed as growth inhibition up to 3.1 uM after 48 hrs by cellTiter-Glo assay. It is filed as functional, organism-based. The method, boiled down:
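T. b. brucei 427-221 bloodstream forms, grown in HMI-9 with 10% FBS and 10% Serum Plus at 37 °C, 5% CO2. Seeded at 2×10^4/mL with DMSO-serially diluted compound (1% DMSO final) for 48 h. Thimerosal 2 µM final served as positive control. Viability read by CellTiter-Glo ATP luminescence; % inhibition normalized to controls, IC50 by curve fit.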

Series [16] in a line: Drug uptake in Trypanosoma brucei brucei 427-221 nucleus at 5 uM after 1 hr by DAPI staining method. It is filed as ADME. The essentials:
as §4

Each structure is given as a SMILES string. Calls of active or inactive are those of the source. The rule behind the calls is not given here. Starred links: 1 amine or outer side, 2 acyl side, 3 side chain; linkers in the order of their positions; H or OH if unused. Non-standard residues stand in square brackets, D forms with d. Residues, ends and D or L forms follow the SMILES beside them. *: point of attachment. BODIPY(FL) = CC1=CC(C)=[N+]2C1=Cc1ccc(CCC(=O)*)n1[B-]2(F)F; X2 = CN(C)c1ccc2c(CC(=O)*)cc(=O)oc2c1; NMeAEEA = CN(CCOCCOCC(=O)[*:2])[*:1]; Ethylenediamine = C(CN[*:2])N[*:1]; NMeF = CN[C@@H](Cc1ccccc1)C(=O)O; X1 = CN(CCCCCCCCC(=O)[*:2])[*:1]; Oct(7)enoyl = C=CCCCCCC(=O)*; NMeV = CN[C@H](C(=O)O)C(C)C; NMeA = CN[C@@H](C)C(=O)O

With `CN(C)c1ccc2c(CC(=O)NCCNC(=O)CCc3ccccc3)cc(=O)oc2c1`, the figures for the Drug uptake entry (in series [1]; in series [2]; in the series listed under Danio rerio [3]) were “Not Active”, “Active” and “Active”, respectively.
In the case of `Cc1cc(C)n2c1C=C1C=CC(CCC(=O)NCCNC(=O)CCc3ccccc3)=[N+]1[B-]2(F)F`, the outcome in series [4] was inactive.
As for `C=CCCCCCC(=O)N(C)[C@H](C(=O)N(C)[C@H](C(=O)N(C)[C@H](C(=O)N(C)[C@@H](C)C(=O)N(C)[C@@H](Cc1ccccc1)C(=O)OC)C(C)C)C(C)C)C(C)C` ({Oct(7)enoyl}-[NMeV][NMeV][NMeV][NMeA][NMeF]-OMe), in [5], the MNTC at 24 h is 168 µM. In addition, in series [6], the selectivity ratio was 47. In addition, in series [7], the CC50 was 18.8 µM. For the same compound, the IC50 in [8] was 400 nM.
Regarding `C=CCCCCCC(=O)N(C)[C@H](C(=O)N(C)[C@H](C(=O)N(C)[C@H](C(=O)N(C)[C@@H](C)C(=O)N(C)[C@@H](Cc1ccccc1)C(=O)N(C)CCOCCOCC(=O)NCCNC(=O)Cc1cc(=O)oc2cc(N(C)C)ccc12)C(C)C)C(C)C)C(C)C` ({Oct(7)enoyl}-[NMeV][NMeV][NMeV][NMeA][NMeF][NMeAEEA]-{Ethylenediamine-X2}), the Drug uptake result in [9] is listed as “Not Active”; in [1], “Active”; in the series filed under Danio rerio [10] it was “Active”; in [2], “Active”; in the series filed under Danio rerio [3], “Active”.
In the case of `C=CCCCCCC(=O)N(C)[C@H](C(=O)N(C)[C@H](C(=O)N(C)[C@H](C(=O)N(C)[C@@H](C)C(=O)N(C)[C@@H](Cc1ccccc1)C(=O)N(C)CCCCCCCCC(=O)NCCNC(=O)CCC1=[N+]2C(=Cc3c(C)cc(C)n3[B-]2(F)F)C=C1)C(C)C)C(C)C)C(C)C` ({Oct(7)enoyl}-[NMeV][NMeV][NMeV][NMeA][NMeF][X1]-{Ethylenediamine-BODIPY(FL)}), the Drug uptake entry is on record as “Not Active” in [2], “Active” in [14] and “Not Active” in series [16]. Moreover, the outcome in [11], in series [12] and in [15] was Active. Moreover, the result in series [13] was inactive.
